# Compounds with a hit are over-represented: about 1.5% of the library has one in this group of screens.
# HDAC3 inh = HDAC3 deacetylase inhibitors, primary screen, biochemical, fluorescence, cell-free homogeneous; Histone deacetylase 3 (Homo sapiens), O15379; recombinant HDAC3, fluorogenic peptide/trypsin coupled; inhibition, % at 8.3 µM; AID 2718, 2010; 320,000 compounds, 0.15% hits; in the data active = inhibition above about 26%, passing the limit was not always enough; inconclusive = no clear call, values can overlap the other calls
# Target sequence (O15379 whole entry, looked up): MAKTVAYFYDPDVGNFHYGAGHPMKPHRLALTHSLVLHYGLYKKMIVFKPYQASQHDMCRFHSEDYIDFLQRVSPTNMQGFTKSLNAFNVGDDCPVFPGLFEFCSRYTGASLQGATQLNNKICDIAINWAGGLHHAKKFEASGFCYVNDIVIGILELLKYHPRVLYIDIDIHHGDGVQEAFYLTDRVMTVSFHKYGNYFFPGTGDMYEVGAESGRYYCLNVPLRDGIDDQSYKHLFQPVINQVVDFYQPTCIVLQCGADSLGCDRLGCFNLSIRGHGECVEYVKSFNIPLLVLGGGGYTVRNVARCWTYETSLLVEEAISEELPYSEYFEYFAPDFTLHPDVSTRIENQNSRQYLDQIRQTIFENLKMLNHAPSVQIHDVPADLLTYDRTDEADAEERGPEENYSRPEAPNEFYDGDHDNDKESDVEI
# Arr AP2 block = inhibitors of beta-arrestin/AP2 binding, primary screen, biochemical, GPCR trafficking, flow cytometry. beta-arrestin 1 C-terminal peptide binding to AP2 beta2-adaptin appendage (human). FITC-arrestin peptide / GST-AP2 beads; AP2 beta2 appendage carries R879A mutation. inhibition, % at 10 µM. 340,000 compounds, 0.31% hits;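 active = inhibition above a set limit, near 3 SD of compounds lacking own fluorescence, cut at about 54% in these data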;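 note: plate controls were DMSO wells for no effect and 5 µM unlabelled arrestin peptide for full effect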
#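 System: GST-AP2 R879A glutathione beads. Medium: PBS with 0.05% Tween 20 and 0.1% BSA. Also added: FITC-arrestin peptide, 50 nM. Incubation: 12 min plus 1 h, RT. Measured by: high-throughput flow cytometry of beads, ex 488, em 535 nm. Evaluation: percent drop in bead-associated FITC signal.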
# DSG3 Ab inh = inhibitors of pemphigus antibody binding to DSG3, primary screen, biochemical, bead-based, flow cytometry, scFv-GFP; Desmoglein-3 (Homo sapiens), P32926; DSG3-coupled beads, scFv-anti-DSG3-GFP binding; hits give low values; binding (percent of control), % at 10 µM; 310,000 compounds, 0.48% hits; AID 588358, 2011;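 active = binding more than 3 SD below its plate's average and above zero; inconclusive = below that plate limit but binding exactly zero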;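 note: hits lower antibody fragment binding to DSG3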
# LANA-H2B inh = blockers of LANA interaction with H2A/H2B – biochemical, FP readout, HTS, primary screen; inhibition, % (concentration not given with the values); 320,000 compounds, 0.6% hits; Protein LANA1 (Human herpesvirus 8 type P (isolate GK18)), Q9QR71; cell-free LANA-H2A/H2B peptide, fluorescence polarization; in the data active = inhibition mostly above about 10%, no sharp cut-off; inactive = mostly below about 6.7%
# T cell HTS = modulators of CD8 T cell-vesicle binding, primary screen, mouse 2C CD8+ T cells, flow cytometry; 2C CD8+ T cell-vesicle binding; hits give low values; response (vesicle binding), % at 7 µM; 330,000 compounds, 0.068% hits;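 active = response, share of CD8 T cells binding vesicles, and their 90th percentile fluorescence all below set limits, cut at about 80% in these data, passing the limit was not always enough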;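 note: values below 100% mean blocked vesicle binding to the CD8+ T cells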
#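 Also added: QL9-peptide-loaded Drosophila micro-vesicles bearing Ld, ICAM-1 and B7-1; Test system: purified 2C TCR transgenic mouse naive CD8+ T cells; Measured by: cytometric PE anti-B7-1 and Alexa647 anti-CD8 signals after 1% paraformaldehyde fixation; Timing: binding step 1.5 h, 37 °C, antibody labelling 20 min, ice.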
# Starred values were filed as active, the others as inactive; i = inactive; ? = inconclusive; . = no result given; + = active, no number.
SMILES,HDAC3 inh,Arr AP2 block,DSG3 Ab inh,LANA-H2B inh,T cell HTS
C=C(C)C(=O)Nc1cccc(C2=NOC3(C2)C[C@@H](C(N)=O)N(C(=O)/C=C/C=C/C)C3)c1 (stereo partly drawn),6.2,8.6,89.7*,-1.2,391.1
CC1CCC2(CC1)NC(=S)N(c1ccccc1)N2 (stereo not drawn),-3.5,3.1,110.8,17.5*,304.7
COc1cccc(NC(=O)c2nn(C)c3c2CS(=O)(=O)c2ccccc2-3)c1,-5.2,5.0,104.5,0.4,537.4
CCCCc1cc(=O)oc2cc(C)cc(OCC(=O)Nc3ccccn3)c12,-1.4,0.1,3.8*,-1.0,114.2
COc1ccccc1OCCC(=O)NNC(=O)c1ccccc1F,-0.6,0.7,101.3,-12.0,635.5
CCCCS(=O)CC(CS(=O)CCCC)OC(=O)c1ccc(C)cc1 (stereo not drawn),-1.9,12.5,45.4*,4.3,289.3
Cn1c(SCC(=O)Nc2ccc(C(N)=O)cc2)nnc1-c1cccs1,1.1,-1.8,125.2,15.5*,327.0
CCOc1cc(N2CCOCC2)c(OCC)cc1NC(=O)c1ccc(-n2ccnc2)c([N+](=O)[O-])c1,-0.1,-4.1,96.5,0.4,534.0
O=C1/C(=C/C=C/c2ccco2)SC(=S)N1NS(=O)(=O)c1ccccc1,4.5,25.7,51.1*,2.8,495.2
Clc1cccc(Cl)c1/C=C/c1nc2ccccc2[nH]1,-8.2,0.5,104.4,10.7*,198.8
CCc1nc(N)c(C#N)c(-c2ccc(F)cc2)c1C,-2.4,-2.3,105.9,1.0,168.4
COc1ccc(C(CNC(=O)c2ccc(S(=O)(=O)Nc3ccccc3OC)cc2)N2CCCC2)cc1 (stereo not drawn),.,-2.2,174.2,.,.
O=C(c1ccc([N+](=O)[O-])cc1[N+](=O)[O-])n1cnc2ccccc21,-1.8,37.8,78.8*,-5.2,356.6
CCOc1ccc(NC(=O)CCC(=O)NNC(=O)COc2ccc(C)cc2)cc1,-2.9,-2.5,83.8*,4.9,122.9
COc1ccccc1N1CCN(C(=O)c2cc3c(=O)n4cccc(C)c4nc3s2)CC1,-8.3,30.6,99.9,26.1*,224.5
CN(CCc1ccccn1)C(=O)CCC1CCCN(C(=O)c2cccc(N(C)C)c2)C1 (stereo not drawn),-0.5,-13.8,101.5,-4.5,328.8
C/C=C(\C)C(=O)Nc1cccc(C2=NOC3(C2)C[C@@H](C(N)=O)N(C(=O)/C(C)=C/C)C3)c1 (stereo partly drawn),-9.6,5.3,92.2,7.4,154.2
CC(C)CC(NC(=O)c1cccc(Cl)c1)C(=O)O (stereo not drawn),-1.9,6.4,100.3,-6.2*,226.6
COc1ccccc1/C=C/C(=O)NC(=S)Nc1ccccn1,5.0,7.7,98.3,8.0*,497.1
COc1cccc(C(C(=O)NC2CCCCC2)N(C(=O)c2csnn2)C2CC2)c1 (stereo not drawn),1.4,12.2,102.6,12.9*,326.4
COc1ccc(C(C)=O)cc1CN(c1ccccc1OC)S(=O)(=O)c1cccs1,2.6,6.2,103.4,3.8,204.3
CC1CC1C(=O)OCC(=O)Nc1ccc(Cl)cn1 (stereo not drawn),-9.6,26.9,.,0.1,0.0
COc1cc(NC(=O)[C@H]2CSCN2C(=O)[C@@H]2CCC(=O)N2)cc(OC)c1OC,-1.6,-9.4,138.2,14.3*,749.8
Cc1ccc(C)c(SCC(=O)NC(=O)NC2CCCC2)c1,.,-3.2,102.4,.,287.3
Cc1nc(N)sc1-c1csc(Nc2ncccn2)n1,.,15.1,-54.0*,.,.
SMILES,HDAC3 inh,Arr AP2 block,DSG3 Ab inh,LANA-H2B inh,T cell HTS
CCOC(=O)C1(Cc2cccc(Cl)c2)CCCN(C(=O)c2ccc(C)nc2)C1 (stereo not drawn),-0.5,37.3,67.3*,-2.1,211.3
CCCc1cc(=O)oc2cc(C)cc(OCC(=O)Nc3ccccn3)c12,0.1,-18.1,.,0.4,159.5
Cn1c(SCC(=O)NCc2ccccc2)nnc1-c1ccc(NC(=O)CCc2ccccc2)cc1,2.2,-9.9,106.3,-3.8,571.6
Cn1c(N)c(C(c2ccccc2)c2c(N)n(C)c(=O)n(C)c2=O)c(=O)n(C)c1=O,-4.4,-4.8,97.3,29.0*,192.9
CCN(CC)c1ccc(/C=N/NC(=O)OC)c(O)c1,5.3,28.8,109.0,-1.9,354.0
CC(=O)/C(=N\Nc1ccccc1Cl)Sc1nnc(-c2ccccc2)n1-c1ccccc1,4.9,-3.0,98.0,0.3,i
CN1CCCN(C(c2ccccc2)c2ccc(Cl)cc2)CC1 (stereo not drawn),.,5.9,94.0,29.1*,535.5
NS(=O)(=O)c1ccc(N/N=C/c2ccc(O)cc2O)c([N+](=O)[O-])c1,-1.4,44.3,80.6,-2.5,91.3
CCN1/C(=C\C(=S)Nc2ccccc2)Sc2ccccc21,0.3,0.5,93.2,-2.7,275.6
COc1ccc(NC(=O)c2nc[nH]c2C(=O)NCCCCCNC(=O)OC(C)(C)C)cc1,-4.8,.,.,-0.6,718.0
Oc1ccc(/C=N/Nc2ccnc3cc(Cl)ccc23)c(O)c1O,0.7,28.7,92.7*,-4.6,272.1
CC(C)(C)c1ccc(C(=O)N2CCN(c3nc4ccccc4o3)CC2)cc1,4.0,7.2,91.6,6.3,422.6
COc1ccc(C(=O)NC2CC3CCCC(C2)N3Cc2ccccc2)cc1OC (stereo not drawn),-9.0,39.2,104.2,-1.4,548.1
O=C(Nc1nc(-c2cccnc2)cs1)c1ccc([N+](=O)[O-])cc1,-2.5,6.1,29.3*,7.9,80.0
CCCCCC(=C/c1ccccc1)/C=N/Nc1ccc(S(=O)(=O)N2CCOCC2)cc1[N+](=O)[O-],.,14.2,116.0,.,.
O=C(N/N=C/C=C/c1ccc2c(c1)OCO2)c1ccc([N+](=O)[O-])cc1,-0.1,-5.1,88.1,1.9,449.9
Cc1c(C(=O)NCc2ccoc2)oc2ccc3c(c12)C(=O)CC(C)(C)O3,5.3,-4.3,99.3,28.7*,320.0
O=C(Nc1ccc(OCC(F)(F)C(F)F)cc1)c1ccncc1,.,-6.5,-12.6*,.,484.9
CN(C)CC1C2CCC(C2)C1O (stereo not drawn),.,-3.1,95.4,.,.
C#CC1(O)CCC2C3CCc4cc(O)cc(C)c4C3CCC21C (stereo not drawn),.,-10.5,100.8,.,.
Cc1ccc(NC(=O)CN(C)C(=O)c2ccc(NS(=O)(=O)c3ccc4[nH]c(=O)[nH]c4c3)cc2)cc1,3.0,-24.1,109.2,29.4*,380.6
O=C1CCCN1CCCNc1ccc2nnc(CCC(=O)N3CCN(c4ccccc4)CC3)n2n1,-2.0,5.9,.,-4.1,171.6
CC(NC(=O)CN1C(=O)NC2(CCCCCC2)C1=O)c1ccccc1 (stereo not drawn),-5.5,-4.4,93.5,78.3*,298.9
O=C(COc1ccccc1Cl)Nc1ccc2oc(=O)ccc2c1,1.8,-7.2,.,8.1,547.4
CSc1nc(-c2ccccc2)cn1-c1ccc(NC(C)=O)cc1,6.6,9.4,106.4,36.6*,173.7
